Tests used:
[1] = Induction of mutagenicity in Salmonella serovar Typhimurium TA 98 assessed as number of revertant colonies at 5 ug by Ames assay in presence of Aroclor 1254-induced rat liver S9 metabolic activation system; format: toxicity, subcellular, Salmonella enterica subsp. enterica serovar Typhimurium
Outline: (§1)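 Plate incorporation test, S. Typhimurium TA98 (and TA100), with or without Aroclor 1254-induced rat liver S9 (10% vol/vol). Compound dissolved in sterile water, serially diluted to 1–1,000 or 1–500 μg/plate. Positive controls: 2-nitrofluorene and sodium azide without S9, 2-aminoanthracene with S9; water and DMSO vehicle controls. Revertant colonies and background lawn scored; mutagen if mean revertants ≥2-fold solvent control. Single experiment.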

[2] = Induction of mutagenicity in Salmonella serovar Typhimurium TA 100 assessed as number of revertant colonies at 5 ug by Ames assay in presence of Aroclor 1254-induced rat liver S9 metabolic activation system; format: toxicity, subcellular, Salmonella enterica subsp. enterica serovar Typhimurium
Outline: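 Ames plate incorporation with S. Typhimurium TA98 and TA100, with or without Aroclor 1254-induced rat liver S9 (10% vol/vol). Compound was dissolved in sterile water and serially diluted to 1–500 μg/plate. Positive controls were 2-nitrofluorene and sodium azide without S9, and 2-aminoanthracene with S9; sterile water and DMSO served as vehicles. Revertant colonies and background lawn were scored. A mutagen was defined as a mean revertant count at least 2-fold over solvent control. Single experiment.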

[3] = tested on: Mus musculus; assay: Renal toxicity in BALB/c mouse assessed as blood urea nitrogen level in serum at 30 mg/kg/day, iv administered for five days (Rvb= 20 mg/dl); format: organism-based; design: route intravenous; details: in vivo
Outline: (§2)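 Female BALB/c mice (n = 5 per dose), dosed once daily for 5 consecutive days p.o. (20 ml/kg) or i.v. (10 ml/kg) with compound in sterile water, prepared fresh daily under yellow light. Vehicle controls n = 5 per route. Clinical observations, body weights, serum chemistry and hematology on day 6 before necropsy; histopathology of formalin-fixed tissues. Chemistry analysed by one-way ANOVA with Dunnett's posttest.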

[4] = Tmax in Swiss Webster mouse at 70 mg/kg, po by HPLC-MS/MS analysis; format: ADME, organism-based; design: dose 70 mg/kg, route oral; details: in vivo
Outline: (§3)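 Male Swiss Webster mice (n = 3 per time point), single dose by oral gavage (sterile water solution) or tail-vein bolus i.v. (water diluted 1:1 with 2× saline, over ~10–20 s); dose volume 5 ml/kg. Terminal blood sampled from 5 min to 72 h postdose; plasma quantified by HPLC-MS/MS (positive-ion SRM). Noncompartmental analysis gave Cmax, Tmax, AUC0-∞, CL, Vss; bioavailability from p.o. versus i.v. exposure.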

[5] = (§4) Volume of distribution in Swiss Webster mouse at 66 mg/kg, po by HPLC-MS/MS analysis; format: ADME, organism-based; design: dose 66 mg/kg, route oral; details: Swiss Webster, in vivo; outline: as §3
[6] = Oral bioavailability in Swiss Webster mouse at 70 mg/kg by HPLC-MS/MS analysis; format: ADME, organism-based; details: in vivo; outline: as §3
[7] = Cmax in Swiss Webster mouse at 70 mg/kg, po by HPLC-MS/MS analysis; format: ADME, organism-based; design: dose 70 mg/kg, route oral; details: in vivo
Outline: (§5)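 Male Swiss Webster mice, n = 3 per time point. For i.v., the compound was dissolved in sterile water, diluted 1:1 with 2× saline, and given as a tail-vein bolus over ~10–20 s. For p.o., it was given by gavage in sterile water. Dose volume was 5 ml/kg. Terminal plasma was taken from 5 min to 72 h and measured by HPLC-MS/MS (calibration 2.5–10,000 nM). Parameters came from noncompartmental analysis.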

[8] = AUC (0 to infinity) in Swiss Webster mouse at 5 mg/kg, iv by HPLC-MS/MS analysis; format: ADME, organism-based; design: time infinity, dose 5 mg/kg, route intravenous; details: plasma; outline: as §5
[9] = Induction of mutagenicity in Salmonella serovar Typhimurium TA 98 assessed as number of revertant colonies at 500 ug by Ames assay; format: toxicity, Salmonella enterica subsp. enterica serovar Typhimurium; outline: as §1
[10] = tested on: Leishmania donovani; assay: Antileishmanial activity against Leishmania donovani WR378 infected in golden Syrian hamster assessed as reduction in liver parasitemia at 30 mg/kg/day, po administered for five days; format: functional; details: 120 h
Outline: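 11-day golden hamster VL model adapted from an 8-day method, using L. donovani WR378 metacyclic promastigotes. Dosing was oral, once daily for 5 days. Animals were euthanized on day 11 post-infection. Liver, spleen and femoral bone marrow (flushed with Schneider's medium) were harvested.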

[11] = Half life in Swiss Webster mouse at 70 mg/kg, po by HPLC-MS/MS analysis; format: ADME, organism-based; design: dose 70 mg/kg, route oral; details: in vivo; outline: as §5
[12] = Drug level in Swiss Webster mouse liver at 70 mg/kg, po after 2 hrs by HPLC/UV analysis; details: read-out: Drug uptake
[13] = tested on: Mus musculus; assay: Hepatotoxicity in BALB/c mouse assessed as AST level in serum at 30 mg/kg/day, iv administered for five days (Rvb= 65 U/L); format: toxicity, organism-based; design: route intravenous; details: in vivo
[14] = Tmax in Swiss Webster mouse at 5 mg/kg, iv by HPLC-MS/MS analysis; format: ADME, organism-based; design: dose 5 mg/kg, route intravenous; details: in vivo; outline: as §3
[15] = tested on: Mus musculus; assay: Toxicity in BALB/c mouse at 50 mg/kg/day, po administered for five days; format: organism-based; design: route oral; details: in vivo
[16] = tested on: Mus musculus; assay: as §4; format: ADME, organism-based; design: dose 66 mg/kg, route oral; details: in vivo; outline: as §3
[17] = Cmax in Swiss Webster mouse at 16.5 mg/kg, po by HPLC-MS/MS analysis; format: ADME, organism-based; design: dose 16.5 mg/kg, route oral; details: in vivo; outline: as §5
[18] = Half life in Swiss Webster mouse at 16.5 mg/kg, po by HPLC-MS/MS analysis; format: ADME, organism-based; design: dose 16.5 mg/kg, route oral; details: in vivo; outline: as §5
[19] = tested on: Mus musculus; assay: Volume of distribution in Swiss Webster mouse at 131 mg/kg, po by HPLC-MS/MS analysis; format: ADME, organism-based; design: dose 131 mg/kg, route oral; details: in vivo
Outline: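 Male Swiss Webster mice (n = 3 per time point) got a single oral gavage dose in sterile water, 5 ml/kg. The 5 mM formulation was a clear solution; the 20 and 40 mM formulations were gelatinous. Terminal blood was collected from 5 min to 72 h postdose, and plasma was analysed by HPLC-MS/MS. Volume of distribution came from noncompartmental analysis.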

[20] = Cmax in Swiss Webster mouse at 66 mg/kg, po by HPLC-MS/MS analysis; format: ADME, organism-based; design: dose 66 mg/kg, route oral; details: in vivo; outline: as §5
[21] = Oral bioavailability in Swiss Webster mouse at 16.5 mg/kg by HPLC-MS/MS analysis; format: ADME, organism-based; details: in vivo; outline: as §3
[22] = Volume of distribution in Swiss Webster mouse at 4.9 mg/kg, iv by HPLC-MS/MS analysis; format: ADME, organism-based; design: dose 4.9 mg/kg, route intravenous; details: in vivo
Outline: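 Male Swiss Webster mice (n = 3 per time point) got a single tail-vein bolus over ~10 to 20 s, 5 ml/kg. Compound was dissolved in sterile water at 2× and diluted 1:1 with 2× saline. Terminal blood was taken from 5 min to 72 h, and plasma was quantified by HPLC-MS/MS. Vss came from noncompartmental analysis.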

[23] = tested on: Mus musculus; assay: Toxicity in BALB/c mouse assessed as occurrence of ruffled fur at 150 mg/kg/day, po administered for five days measured on day 4; format: organism-based; design: route oral; details: in vivo; outline: as §2
[24] = tested on: Mus musculus; assay: Toxicity in BALB/c mouse assessed as ruffled fur at 50 mg/kg/day, ip administered for five days; format: organism-based; design: route intraperitoneal; details: in vivo
[25] = tested on: Mus musculus; assay: Toxicity in BALB/c mouse assessed as tremor at 100 mg/kg/day, ip after second dose; format: organism-based; design: route intraperitoneal; details: in vivo
Outline: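 Acute overt toxicity was checked in uninfected female BALB/c mice before the efficacy work. Compounds were given intraperitoneally once daily for 5 days, and mice were watched for clinical signs such as ruffled fur, hypoactivity, tremors, ataxia and startle, and for survival.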

[26] = tested on: Mus musculus; assay: Hepatotoxicity in BALB/c mouse assessed as ALT level in serum at 10 mg/kg/day, iv administered for five days (Rvb= 34 U/L); format: toxicity, organism-based; design: route intravenous; details: in vivo
[27] = tested on: Mus musculus; assay: Hepatotoxicity in BALB/c mouse assessed as alkaline phosphatase level in serum at 10 mg/kg/day, iv administered for five days (Rvb= 134 U/L); format: toxicity, organism-based; design: route intravenous; details: in vivo

CC(C)Oc1cc(NC(=N)c2ccccn2)ccc1-c1ccc(-c2ccc(NC(=N)c3ccccn3)cc2OC(C)C)o1
Activity [1]: 48 | Activity [2]: 154 | Activity [3]: 24 mg/dL | Tmax [4]: 1 h | Tmax [5]: 4.98 min | bioavailability [6]: 10.4% | Cmax [7]: 1760 nM | AUC(0-inf) [8]: 9.53 µM·h | Activity [9]: 28 | inhibition in vivo at 30 mg/kg/day [10]: 75% | half-life [11]: 48 h | concentration at 2 h [12]: 45800 nM | Activity [13]: 73 U/L | Tmax [14]: 5 min | Activity [15]: Non-toxic

CCOc1cc(NC(=N)c2ccccn2)ccc1-c1ccc(-c2ccc(NC(=N)c3ccccn3)cc2OCC)o1
Vd [16]: 71 L/kg | Cmax [17]: 20 nM | half-life [18]: 24 h | Vd [19]: 76 L/kg | Cmax [20]: 400 nM | bioavailability [21]: 3.3% | Vd [22]: 22 L/kg | Activity [23]: Toxic | Activity [24]: Toxic | Activity [25]: Toxic | Activity [26]: 40 U/L | Activity [27]: 118 U/L

Source: ChEMBL document CHEMBL1275590, “Novel arylimidamides for treatment of visceral leishmaniasis” (Antimicrob Agents Chemother, 2010)
